Assay results taken from the EternaBench riboswitch data.

Tested on: MS2 coat protein
Assay: apparent Kd, MS2 coat protein; higher = weaker binding; RNA-MaP array; FMN 200 µM where present
How it was run: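 Stalled E. coli RNA polymerase produced the designs on Illumina sequencing-chip clusters. SNAP-549-labelled MS2 coat protein was added from 0.7 or 1.5 nM, doubling to 3 µM, without and then with constant ligand, in 100 mM Tris-HCl pH 7.5, 80 mM KCl, 4 mM MgCl2, BSA, DTT, yeast tRNA and Tween-20. The apparent Kd is the median of filtered per-cluster fits of green signal normalised to red-channel RNA signal and control-cluster median Fmax.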

[1] = designed as: OFF switch for flavin mononucleotide, no ligand
[2] = ligand present: flavin mononucleotide, designed as: OFF switch for flavin mononucleotide
[3] = designed as: ON switch for flavin mononucleotide, no ligand
[4] = ligand present: flavin mononucleotide, designed as: ON switch for flavin mononucleotide

Row | Sequence | apparent Kd [1] [nM] | apparent Kd [2] [nM] | apparent Kd [3] [nM] | apparent Kd [4] [nM]
1 | ACAAAUGGAGGAUAUACAUGAGGAUCACCCAUGUUUAUCCUACAUAUGUGAUAAUCAUGUAGAAGGCCAUAUGA | 16.5 | 12.5 |  | 
2 | UGUUACUAGUAAGGAUAUACUUGCGAUAAGCUUGUAGAAGGUACAGUCUUUUGUAUAACACGUUUACAUGAGGAUCACCCAUGU |  |  | 6.94 | 6.01
3 | GCUGCAUAGGCAGGAUAUGCAAUAAUUUGAAUAAAAUAUAACAAAUUAACAUGAGGAUCACCCAUGUAGAAGGGCCUGUGCAGU | 17.5 | 19.4 |  | 
4 | CAUAUCGUAACAGGAUAUAUGAGUCCUACAUGAGGAUCACCCAUGUAGGUGAUCUAACGAGAUUAGUAGAAGGGUUACGAUAUG |  |  | 16.6 | 8.68
5 | GUCGUGCGGCUUUGCUGUACGAGUACAUGAGGAUCACCCAUGUAGGAUAUGGUUCGUUUUGCGUGCCAGAAGGGCGUGCGUUGU | 25.5 | 24.8 |  | 
6 | GGACGUCACAUGAACAUGAGGAUCACCCAUGUAAAUUCUCAUGAGGAUAUGGAACCUAAUUGGUUCCAGAAGGCGUGGACGUCC |  |  | 849 | 489
7 | UUACCUCAUGAGAAGGACAUGAGGAUCACCCAUGUAGGAUAUCGUGGGAGACAGGUAUUGAAUCUUCGGAUUCAAUACCUGUCU |  |  | 418 | 25.5
8 | GCUAAACAUGAGGAUCACCCAUGUACCGAUCACUAAGGAUAUGGGCGAAUAACGGCUCGGCCAGAAGGUAGAGAUG |  |  | 66.9 | 81.8
9 | UUACUAUCACAGAAGGCUGGAUAGUAUAUAGACGGAGGAUAUGUGACAUGAGGAUCACCCAUGUUUCACCGACAUGAGGAUCAA | 22.5 | 54.1 |  | 
10 | CAAUUGGCACAGAAGGGUGACAUGAGGAUCACCCAUGUAGCGUGGCAUUCAGGAGGAGCCACGCCACAGGAUAUGUGCCGGCAC |  |  | 138 | 116
11 | AUAUAUAUUUAGAAGGACAUGAGGAUCACCCAUGUCGCUGGGCCCGGGAAACCGGGCCCGGCCAUGUAGGAUAUAGAUAUAUAU | 6.72 | 9.5 |  | 
12 | UAAGUCGGAGAUAAUAAUGAUUACAUGAGGAUCACCCAUGUAUAGGAUAUCGUCAGGAAUACUGACGAGAAGGAUACAACCGAC | 17.9 | 25.8 |  | 
13 | UAUAUAUAGUAAGGAUAUGUAUAUAUUUCAUAAACAGAAGGUACUGACAUGAGGAUCACCCAUGUUUUAGUGUGGGCAUGUAGA | 60.1 | 83.8 |  | 
14 | GUCAGCUCGUGAGGAUAUACAACACUGCUUCGGCAGUGUAUUAAGAUCACAUGAGGAUCACCCAUGUAGAAGGCACGAGGUGAU | 20.5 | 245 |  | 
15 | AUGAAAGUAACACAGGAUAUCCAGGAUACAACAUGAGGAUCACCCAUGUACAUACGAACGUAUAAGGAGAAGGGUGGAUGAUCUUC |  |  | 215 | 264
16 | GUGCCGAACCUAGGAUAUCUUAUCGGGUUCCGCCGUGGCUUAGCGACAUGAGGAUCACCCAUGUAAGAGAAGGAGGUGGUGGAG | 299 | 259 |  | 
17 | CCUCUACAUGAGGAUCACCCAUGUGAGGAUAUCUCGGAACAACCACUUAAGGCACUCCAGAGAAGGCACGUGUA | 14.9 | 20.9 |  | 
18 | AGCAGACGAGGAUAUAGAUGGAAUGACAUGAGGAUCACCCAUGUGAUCGAUCUAUUUGAUUUAGAAGGUGUCUGCU | 12.5 | 15.1 |  | 
19 | ACAAAUGGAGGAUAUACAUGAGGAUCACCCAUGUAUAUCCUACAUGUGUGAUAAUCAUGUAGAAGGCCAUUUGA | 14 | 12.3 |  | 
20 | AUAAAUCAUGUAGGAUAUGCGUGGCGAAGCUAUGCAGAAGGACAUGAGGAUCACCCAUGUCUUUCCGUCUGCGUACAGACGGAA | 33.4 | 311 |  | 
21 | UUCAAAUUCGUAGGAUAUGUAUAUAAUUUCUACAUGAGGAUCACCCAUGUUACCAUUUUUUAGUGACAGAAGGACGUAAUCUAA |  |  | 211 | 47.6
22 | ACUCGAUUUUUGGGUAUACUAUAUGAGGAUAUCAUACAUCUAUACAUGAGGAUCACCCAUGUGACUGAGAAGGCAUAUAUAAUA |  |  | 18.8 | 9.15
23 | GGUACCAUCACAGGAUAUGCUUUUCUUUGGGAAGCAGAAGGGUGUAACAUGAGGAUCACCCAUGUGGUACCAGGGCGUGAGCCC |  |  | 170 | 14.8
